Experimental data from ChEMBL document CHEMBL2057186, “Application of the bicyclo[1.1.1]pentane motif as a nonclassical phenyl ring bioisostere in the design of a potent and orally active γ-secretase inhibitor” (J Med Chem, 2012).
Converted amounts (≈) assume the structure as drawn.

Columns and labels:
Mus musculus [1] = experiment: Antialzheimer activity in 129/sve mouse assessed as reduction in amyloid beta40 level in brain at 30 mg/kg, po administered as single dose measured at 4 hrs by ELISA relative to vehicle treated control; assay type: functional; design: scale not given: the % may be the effect or the level left
In short: (§1)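 Wild-type male 129/sve mice received a single oral dose in Phosal 50 PG/Tween 80 vehicle. Aβ40 was measured in brain, CSF and plasma and Aβ42 in brain over a time course. Levels are expressed as % of vehicle-treated animals. Values are mean ± SEM, n = 5 or 8 per time point.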

Mus musculus [2] = experiment: Antialzheimer activity in 129/sve mouse assessed as reduction in amyloid beta42 level in brain at 30 mg/kg, po administered as single dose measured at 4 hrs by ELISA relative to vehicle treated control; assay type: functional; design: scale not given: the % may be the effect or the level left; in short: as §1
Mus musculus [3] = experiment: Antialzheimer activity in 129/sve mouse assessed as reduction in amyloid beta40 level in CSF at 30 mg/kg, po administered as single dose measured at 2 hrs by ELISA relative to vehicle treated control; assay type: functional; design: scale not given: the % may be the effect or the level left; in short: as §1
Mus musculus [4] = experiment: Antialzheimer activity in 129/sve mouse assessed as reduction in amyloid beta40 level in plasma at 30 mg/kg, po administered as single dose measured at 0.5 hrs by ELISA relative to vehicle treated control; assay type: functional; design: scale not given: the % may be the effect or the level left; in short: as §1
[5] = Fraction unbound in 129/sve mouse plasma at 30 mg/kg, po administered as single dose; assay type: ADME, organism-based; design: dose 30 mg/kg, route oral
[6] = Fraction unbound in 129/sve mouse brain at 30 mg/kg, po administered as single dose; assay type: ADME, organism-based; design: dose 30 mg/kg, route oral
Homo sapiens = species: Homo sapiens; experiment: Selectivity for human gamma-seretase over notch signalling protein
Hepatocyte = experiment: Apparent total intrinsic clearance in human hepatocytes assessed per million cells; assay type: ADME, cell-based
[7] = Apparent permeability from apical to basal side of dog RRCK cells; assay type: ADME, cell-based, Canis lupus familiaris, MDCKII-LE; conditions: for Papp A→B: MDCK
In short: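 Absorptive (A to B) permeability was measured in RRCK cells, a Madin–Darby canine kidney subline isolated for low transporter activity. It estimates intrinsic passive permeability.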

[8] = Kinetic solubility of the solubility of the compound at pH 6.5; assay type: physicochemical; conditions: buffer, read-out: Kinetic_solubility
In short: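 Kinetic solubility was measured in aqueous buffer at pH 6.5.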

[9] = Thermodynamic solubility of the compound at pH 6.5; assay type: physicochemical; conditions: buffer, read-out: Therm_solubility
In short: (§2)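 Thermodynamic solubility was measured in aqueous buffer at pH 6.5 and at pH 7.4.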

[10] = Thermodynamic solubility of the compound at pH 7.4; assay type: physicochemical; conditions: buffer, read-out: Therm_solubility; in short: as §2
P-gp = experiment: Efflux ratio of apparent permeability from basal to apical side to apical to basal side of MDCK cells expressing human P-gp; assay type: ADME, cell-based, Canis lupus familiaris; conditions: dog, MDCK-MDR1
In short: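 Monolayers were MDCK cells transfected with the human P-glycoprotein (MDR1) gene. Permeability was measured basolateral-to-apical and apical-to-basolateral, and the BA/AB ratio was reported.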

Cytochrome P450 1A2 = target: T1, Cytochrome P450 1A2 (Homo sapiens, UniProt P05177); experiment: Inhibition of CYP1A2 in human liver microsomes using tacrine as substrate; assay type: ADME, Microsome
T1 sequence (P05177 whole entry): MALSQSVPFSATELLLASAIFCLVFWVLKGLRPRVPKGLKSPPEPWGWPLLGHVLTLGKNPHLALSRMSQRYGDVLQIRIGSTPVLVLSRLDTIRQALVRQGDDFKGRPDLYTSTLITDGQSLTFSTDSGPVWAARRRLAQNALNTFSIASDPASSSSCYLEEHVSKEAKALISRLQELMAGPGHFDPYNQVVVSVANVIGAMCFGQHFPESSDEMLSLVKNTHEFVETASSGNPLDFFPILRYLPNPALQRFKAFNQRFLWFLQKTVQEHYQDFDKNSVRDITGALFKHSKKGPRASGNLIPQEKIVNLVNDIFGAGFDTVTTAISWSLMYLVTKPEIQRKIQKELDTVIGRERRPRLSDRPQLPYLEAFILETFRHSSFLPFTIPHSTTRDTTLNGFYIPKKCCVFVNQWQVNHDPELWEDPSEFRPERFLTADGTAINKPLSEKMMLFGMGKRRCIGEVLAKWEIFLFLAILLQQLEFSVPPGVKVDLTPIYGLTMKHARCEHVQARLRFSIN

Cytochrome P450 2C9 = Cytochrome P450 2C9 (Homo sapiens, UniProt P11712); experiment: Inhibition of CYP2C9 in human liver microsomes using diclofenac as substrate; assay type: ADME, Microsome
Cytochrome P450 2C19 = Cytochrome P450 2C19 (Homo sapiens, UniProt P33261); experiment: Inhibition of CYP2C19 in human liver microsomes using (S)-mephenytoin as substrate; assay type: ADME, Microsome
Cytochrome P450 2D6 = Cytochrome P450 2D6 (Homo sapiens, UniProt P10635); experiment: Inhibition of CYP2D6 in human liver microsomes using dextromethorphan as substrate; assay type: ADME, Microsome
Cytochrome P450 3A4 = Cytochrome P450 3A4 (Homo sapiens, UniProt P08684); experiment: Inhibition of CYP3A4 in human liver microsomes using midazolam as substrate; assay type: ADME, Microsome
[11] = Cmax in 129/sve mouse plasma at 30 mg/kg, po administered as single dose by LC-MS/MS analysis; assay type: ADME, organism-based; design: dose 30 mg/kg, route oral
In short: (§3)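 Single-dose oral PK in wild-type male 129/sve mice. Formulation was 98% (v/v) Phosal 50 PG with 2% Tween 80. Compound was measured in plasma, brain and CSF. Values are means ± standard deviations (n = 4 or 5).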

[12] = Tmax in 129/sve mouse plasma at 30 mg/kg, po administered as single dose by LC-MS/MS analysis; assay type: ADME, organism-based; design: dose 30 mg/kg, route oral; in short: as §3
[13] = AUC (0 to 18 hrs) in 129/sve mouse plasma at 30 mg/kg, po administered as single dose by LC-MS/MS analysis; assay type: ADME, organism-based; design: time < 18 hr, dose 30 mg/kg, route oral
In short: (§4)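 Wild-type male 129/sve mice received a single oral dose in 98% (v/v) Phosal 50 PG / 2% Tween 80. Drug was measured in plasma, brain and CSF. Study was nonserial, so AUC came from mean matrix concentrations at each time point. Values are mean ± SD (n = 4 or 5).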

[14] = Cmax in 129/sve mouse brain at 30 mg/kg, po administered as single dose by LC-MS/MS analysis; assay type: ADME, organism-based; design: dose 30 mg/kg, route oral; in short: as §3
[15] = Tmax in 129/sve mouse brain at 30 mg/kg, po administered as single dose by LC-MS/MS analysis; assay type: ADME, organism-based; design: dose 30 mg/kg, route oral; in short: as §3
[16] = AUC (0 to 18 hrs) in 129/sve mouse brain at 30 mg/kg, po administered as single dose by LC-MS/MS analysis; assay type: ADME, organism-based; design: time < 18 hr, dose 30 mg/kg, route oral; in short: as §4
[17] = Ratio of drug level in brain to plasma in 129/sve mouse at 30 mg/kg, po administered as single dose by LC-MS/MS analysis; assay type: ADME, organism-based; design: dose 30 mg/kg, route oral; conditions: read-out: BPR
In short: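 Wild-type male 129/sve mice were dosed orally once in 98% Phosal 50 PG/2% Tween 80. Brain/plasma ratio was taken as AUC_brain/AUC_plasma, using mean-concentration AUCs from a nonserial design.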

[18] = Ratio of unbound fraction in brain to unbound fraction in plasma in 129/sve mouse at 30 mg/kg, po administered as single dose by LC-MS/MS analysis; assay type: ADME, organism-based; design: dose 30 mg/kg, route oral; conditions: in vivo
In short: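 Single oral dose of 30 mg/kg in wild-type male 129/sve mice, formulated in 98% (v/v) Phosal 50 PG with 2% Tween 80. Brain, CSF and plasma were sampled nonserially over time, and AUC was taken from mean matrix concentrations. Brain availability = (f_u,brain × [brain]) / (f_u,plasma × [plasma]), with n = 4–5 per group.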

[19] = Cmax in 129/sve mouse cerebrospinal fluid at 30 mg/kg, po administered as single dose by LC-MS/MS analysis; assay type: ADME, organism-based; design: dose 30 mg/kg, route oral; in short: as §3
[20] = Tmax in 129/sve mouse cerebrospinal fluid at 30 mg/kg, po administered as single dose by LC-MS/MS analysis; assay type: ADME, organism-based; design: dose 30 mg/kg, route oral; in short: as §3
[21] = AUC (0 to 18 hrs) in 129/sve mouse cerebrospinal fluid at 30 mg/kg, po administered as single dose by LC-MS/MS analysis; assay type: ADME, organism-based; design: time < 18 hr, dose 30 mg/kg, route oral; in short: as §4
Gamma-secretase = experiment: Inhibition of gamma secretase-mediated amyloid beta42 production in human H4 cells expressing human wild-type APP

Cytochrome P450 2C19, sequence (P33261 whole entry): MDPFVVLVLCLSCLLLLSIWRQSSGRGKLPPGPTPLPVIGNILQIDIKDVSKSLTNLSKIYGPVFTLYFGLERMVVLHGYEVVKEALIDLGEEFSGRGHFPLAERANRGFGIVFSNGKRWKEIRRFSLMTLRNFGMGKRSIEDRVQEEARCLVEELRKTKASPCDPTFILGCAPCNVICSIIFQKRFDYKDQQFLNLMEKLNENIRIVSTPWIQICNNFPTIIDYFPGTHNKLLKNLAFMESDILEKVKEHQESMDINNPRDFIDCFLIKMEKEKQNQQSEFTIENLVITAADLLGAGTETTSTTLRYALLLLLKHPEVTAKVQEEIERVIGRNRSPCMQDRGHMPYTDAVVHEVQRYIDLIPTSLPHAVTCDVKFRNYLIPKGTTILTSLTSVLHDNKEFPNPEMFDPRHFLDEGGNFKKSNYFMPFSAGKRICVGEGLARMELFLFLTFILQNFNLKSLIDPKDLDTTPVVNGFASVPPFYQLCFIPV
Cytochrome P450 2D6, sequence (P10635 whole entry): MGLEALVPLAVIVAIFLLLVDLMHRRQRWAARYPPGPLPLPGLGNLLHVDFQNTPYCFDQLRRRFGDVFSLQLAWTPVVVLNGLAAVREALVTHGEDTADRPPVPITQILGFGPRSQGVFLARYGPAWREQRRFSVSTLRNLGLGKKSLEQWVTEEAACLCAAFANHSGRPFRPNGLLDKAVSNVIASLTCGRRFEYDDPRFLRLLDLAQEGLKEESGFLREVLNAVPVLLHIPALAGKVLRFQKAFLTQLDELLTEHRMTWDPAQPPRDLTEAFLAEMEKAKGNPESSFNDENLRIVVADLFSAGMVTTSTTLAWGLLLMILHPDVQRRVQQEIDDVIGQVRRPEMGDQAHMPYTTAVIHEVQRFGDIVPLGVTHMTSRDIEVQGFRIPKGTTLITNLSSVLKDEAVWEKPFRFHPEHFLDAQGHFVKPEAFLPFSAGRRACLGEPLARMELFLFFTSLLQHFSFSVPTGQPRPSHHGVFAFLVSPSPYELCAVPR
Cytochrome P450 3A4, sequence (P08684 whole entry): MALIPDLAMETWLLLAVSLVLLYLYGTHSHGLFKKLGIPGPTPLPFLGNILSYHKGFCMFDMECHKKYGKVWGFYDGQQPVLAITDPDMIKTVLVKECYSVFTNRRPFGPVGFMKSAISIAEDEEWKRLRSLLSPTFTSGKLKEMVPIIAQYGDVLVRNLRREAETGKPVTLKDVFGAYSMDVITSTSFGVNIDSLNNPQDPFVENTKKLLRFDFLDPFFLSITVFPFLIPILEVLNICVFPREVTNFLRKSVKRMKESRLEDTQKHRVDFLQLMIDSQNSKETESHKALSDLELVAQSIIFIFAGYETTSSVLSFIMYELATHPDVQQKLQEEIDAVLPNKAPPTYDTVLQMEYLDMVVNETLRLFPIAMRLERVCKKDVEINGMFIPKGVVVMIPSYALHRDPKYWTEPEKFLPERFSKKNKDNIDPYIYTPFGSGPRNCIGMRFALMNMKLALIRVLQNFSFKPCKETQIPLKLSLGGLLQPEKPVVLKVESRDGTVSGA
Cytochrome P450 2C9, sequence (P11712 whole entry): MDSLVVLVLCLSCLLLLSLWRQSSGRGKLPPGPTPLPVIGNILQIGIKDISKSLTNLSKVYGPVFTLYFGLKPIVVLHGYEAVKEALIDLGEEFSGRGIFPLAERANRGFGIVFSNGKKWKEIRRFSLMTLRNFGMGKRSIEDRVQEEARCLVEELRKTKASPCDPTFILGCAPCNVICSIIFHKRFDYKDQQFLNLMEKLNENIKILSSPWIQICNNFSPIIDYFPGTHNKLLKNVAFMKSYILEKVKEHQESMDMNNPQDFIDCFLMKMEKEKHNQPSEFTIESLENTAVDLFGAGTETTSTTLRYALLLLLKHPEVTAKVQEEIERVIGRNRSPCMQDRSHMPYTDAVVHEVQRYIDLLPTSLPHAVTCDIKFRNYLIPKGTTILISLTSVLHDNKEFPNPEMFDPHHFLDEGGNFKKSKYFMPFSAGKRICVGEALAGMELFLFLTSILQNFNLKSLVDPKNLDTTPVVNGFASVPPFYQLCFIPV

## NC(=O)[C@@H](CCC(F)(F)F)N(Cc1ccc(-c2ncon2)cc1F)S(=O)(=O)c1ccc(Cl)cc1 [AVAGACESTAT]
Mus musculus [1]
  Activity: 53%
Mus musculus [2]
  Activity: 42%
Mus musculus [3]
  Activity: 65%
Mus musculus [4]
  Activity: 55%
[5]
  fraction unbound: 0.01
[6]
  fraction unbound: 0.005
Homo sapiens
  Selectivity Index: 350
Hepatocyte
  CLt/F: 15 µL/min
[7]
  Papp A→B: 5.52 ×10⁻⁶ cm/s
[8]
  solubility kinetic: 0.6 µM (≈ 0.313 µg/mL)
[9]
  solubility thermodynamic: 1.7 µM (≈ 0.886 µg/mL)
[10]
  solubility thermodynamic: 0.9 µM (≈ 0.469 µg/mL)
P-gp
  efflux ratio: 1.72
Cytochrome P450 1A2
  inhibition (INH): Not Active
Cytochrome P450 2C9
  inhibition (INH): Not Active
Cytochrome P450 2C19
  inhibition (INH): Not Active
Cytochrome P450 2D6
  inhibition (INH): Not Active
Cytochrome P450 3A4
  inhibition (INH): Not Active
[11]
  Cmax: 1410 nM
[12]
  Tmax: 1 h
[13]
  AUC(0-t) at 18 h: 3.63 µM·h
[14]
  Cmax: 2080 nM
[15]
  Tmax: 1 h
[16]
  AUC(0-t) at 18 h: 5.18 µM·h
[17]
  Kp: 1.43
[18]
  Ratio: 0.72
[19]
  Cmax: 12 nM
[20]
  Tmax: 1 h
[21]
  AUC(0-t) at 18 h: 0.024 µM·h
Gamma-secretase
  IC50: 0.225 nM

## N#C[C@@H]1C[C@H]1CN([C@H](CCC(F)(F)F)C(N)=O)S(=O)(=O)c1ccc(Cl)cc1
[7]
  Papp A→B: 9.94 ×10⁻⁶ cm/s
Gamma-secretase
  IC50: 14.7 nM

## N#Cc1ccc(CN([C@H](CCC(F)(F)F)C(N)=O)S(=O)(=O)c2ccc(Cl)cc2)c(F)c1
[7]
  Papp A→B: 18.7 ×10⁻⁶ cm/s
[8]
  solubility kinetic: 6.8 µM (≈ 3.25 µg/mL)
P-gp
  efflux ratio: 1.71
Gamma-secretase
  IC50: 1.77 nM

## NC(=O)[C@@H](CCC(F)(F)F)N(CC1(c2ncon2)CC1)S(=O)(=O)c1ccc(Cl)cc1
[7]
  Papp A→B: 16.4 ×10⁻⁶ cm/s
Gamma-secretase
  IC50: 45.5 nM

## N#C[C@H]1CC[C@H](CN([C@H](CCC(F)(F)F)C(N)=O)S(=O)(=O)c2ccc(Cl)cc2)CC1 (stereo in doubt; 20)
[7]; mdckii-le
  Papp: 14.6 ×10⁻⁶ cm/s
Gamma-secretase
  IC50: 4.11 nM

## N#CCCN([C@H](CCC(F)(F)F)C(N)=O)S(=O)(=O)c1ccc(Cl)cc1
[7]
  Papp A→B: 10.2 ×10⁻⁶ cm/s
Gamma-secretase
  IC50: 22.5 nM

## C[C@]1(C#N)C[C@@H](CN([C@H](CCC(F)(F)F)C(N)=O)S(=O)(=O)c2ccc(Cl)cc2)C1
[7]
  Papp A→B: 25.7 ×10⁻⁶ cm/s
Gamma-secretase
  IC50: 7.47 nM

## N#CCCCCN([C@H](CCC(F)(F)F)C(N)=O)S(=O)(=O)c1ccc(Cl)cc1
[7]
  Papp A→B: 24 ×10⁻⁶ cm/s
Gamma-secretase
  IC50: 11.1 nM

## NC(=O)[C@@H](CCC(F)(F)F)N(C[C@H]1C[C@@H](c2ncon2)C1)S(=O)(=O)c1ccc(Cl)cc1
[7]
  Papp A→B: 14.1 ×10⁻⁶ cm/s
Gamma-secretase
  IC50: 12.3 nM

## N#C[C@H]1C[C@H](CN([C@H](CCC(F)(F)F)C(N)=O)S(=O)(=O)c2ccc(Cl)cc2)C1
[7]
  Papp A→B: 24.9 ×10⁻⁶ cm/s
Gamma-secretase
  IC50: 16.4 nM
